Experimental data taken from ChEMBL document CHEMBL1255468 (Antimicrob Agents Chemother, 2010).
The source made the active and inactive calls. No cut-off for these calls is given here.

Columns and labels:
Trypanosoma cruzi [1] = experiment: Antitrypanosomal activity against Trypanosoma cruzi Y infected in mouse assessed as decrease in mouse mortality at 200 mg/kg, po after 20 days post infection; assay type: functional, organism-based; parameters: dose 200 mg/kg
Summary of the method: (§1)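 Male Swiss mice (6–8 weeks, 18–20 g), 8–10 per group, infected i.p. with 10^4 bloodstream trypomastigotes (Y strain). On dpi 5, a single 200 mg/kg oral gavage dose was given in water with 10% Tween-80. Parasitemia was counted daily from dpi 6 to 21 by the Pizzi-Brener method. Body weight was recorded weekly. Mortality was recorded daily, and cumulative mortality at 40 dpi and M50 were calculated.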

Trypanosoma cruzi [2] = experiment: Antitrypanosomal activity against Trypanosoma cruzi Y infected in mouse assessed as decrease in parasitemia in blood at 200 mg/kg, po upto 40 days post infection; assay type: functional; summary of the method: as §1
Trypanosoma cruzi [3] = experiment: Antitrypanosomal activity against Trypanosoma cruzi Y infected in mouse assessed as decrease in mouse mortality at 200 mg/kg, po upto 40 days post infection; assay type: functional, organism-based; parameters: dose 200 mg/kg; summary of the method: as §1

| SMILES | Activity (Trypanosoma cruzi [1]) | Activity (Trypanosoma cruzi [2]) | Activity (Trypanosoma cruzi [3]) |
| --- | --- | --- | --- |
| Cn1c([N+](=O)[O-])cnc1-c1nnc(N/N=C\c2cc(C(C)(C)C)c(O)c(C(C)(C)C)c2)s1 | inactive | Active |  |
| Cn1c([N+](=O)[O-])cnc1-c1nnc(N/N=C\c2ccccc2O)s1 |  | inactive | inactive |
| COc1ccc(/C=N\Nc2nnc(-c3ncc([N+](=O)[O-])n3C)s2)cc1O |  | inactive | inactive |
| Cn1c([N+](=O)[O-])cnc1-c1nnc(N/N=C\c2ccc(Cl)cc2)s1 |  | inactive | inactive |
